In brackets after ≈: the same amount, converted by molar mass.
Legend:
[1] = test system: SK-MEL, KB, BT-549, SK-OV-3, VERO and LLC-PK1 cells; test: cytotoxicity, neutral red uptake assay; type: cell-based, mammalian; settings: highest test concentration 4760 ng/mL
Summary of the method: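 Cells seeded at 25 000/well and allowed 24 h to reach confluence. Test compound was then added and incubated 48 h. Viable cells were counted by a modified neutral red uptake method. The panel was four human cancer lines and two noncancerous mammalian kidney lines. Doxorubicin served as positive control and DMSO as negative control.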

[2] = test system: SA (ATCC29213); test: in vitro antibacterial activity; type: cell-based; settings: Staphylococcus aureus; for IC50: ATCC29213, read-out: IC50 (concentration that affords 50% growth inhibition), SA; for MBC: ATCC29213, read-out: MBC (minimum bactericidal concentration), SA; for MIC: ATCC29213, read-out: MIC, SA
Summary of the method: (§1)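 Test compound serially diluted in 20% DMSO/saline and plated in duplicate, up to 20 μg/mL. Inoculum in cation-adjusted Mueller–Hinton broth, pH 7.3, set by OD630 to 5 × 10^5 CFU/mL. Incubated 16–20 h at 35 °C; 530 nm read before and after. IC50 is 50% growth inhibition; MIC is no detectable growth. MBC from clear wells subcultured on agar. Ciprofloxacin control.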

[3] = test system: M. intracellulare (ATCC23068); test: in vitro antibacterial activity, modified alamarBlue procedure; type: cell-based, Mycobacterium intracellulare; settings: Mycobacterium intracellulare; for IC50: ATCC23068, read-out: IC50 (concentration that affords 50% growth inhibition), M. intracellulare; for MBC: ATCC23068, read-out: MBC (minimum bactericidal concentration), M. intracellulare; for MIC: ATCC23068, read-out: MIC, M. intracellulare
Summary of the method: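 Modified alamarBlue microplate method. Test compound serially diluted in 20% DMSO/saline, duplicate wells, up to 20 μg/mL. Inoculum 2.0 × 10^6 CFU/mL in Middlebrook 7H9 with OADC, pH 7.3, containing 5% alamarBlue. Incubated 70–74 h at 37 °C, 10% CO2; fluorescence 544ex/590em read before and after. MIC: no blue-to-pink change. MBC by subculturing blue wells on agar. Ciprofloxacin control.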

[4] = test system: P. falciparum (D6); test: in vitro antimalarial activity, plasmodial LDH; type: cell-based, Plasmodium falciparum; settings: Plasmodium falciparum, D6, 72 h, read-out: P. falciparum (D6) IC50
[5] = test system: L. donovani promastigotes; test: in vitro antileishmanial activity, alamarBlue assay; type: cell-based, Leishmania donovani; settings: Leishmania donovani, 48 h; for IC50: read-out: L. donovani IC50, promastigotes, 48 h; for IC90: read-out: L. donovani IC90, promastigotes, 48 h
[6] = test system: C. albicans ATCC90028; test: in vitro antifungal activity; type: cell-based, Candida albicans; settings: Candida albicans; for IC50: ATCC90028, read-out: C. albicans IC50; for MFC: ATCC90028, read-out: C. albicans MFC; for MIC: ATCC90028, read-out: C. albicans MIC
Summary of the method: (§2)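 Modified NCCLS broth method in Sabouraud dextrose. Inoculum set by OD630 to 1.5 × 10^3 CFU/mL. Test compound serially diluted in 20% DMSO/saline, duplicate wells, up to 20 μg/mL. Incubated 70–74 h at 35 °C; 530 nm read before and after. IC50 is 50% growth inhibition; MIC is no detectable growth. MFC from clear wells subcultured on agar. Amphotericin B control.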

[7] = test system: C. neoformans ATCC90113; test: in vitro antifungal activity; type: cell-based, Cryptococcus neoformans; settings: Cryptococcus neoformans; for IC50: ATCC90113, read-out: C. neoformans IC50; for MFC: ATCC90113, read-out: C. neoformans MFC; for MIC: ATCC90113, read-out: C. neoformans MIC
Summary of the method: as §2

[8] = test system: P. falciparum (W2); test: in vitro antimalarial activity, plasmodial LDH; type: cell-based, Plasmodium falciparum; settings: Plasmodium falciparum, W2, 72 h, read-out: P. falciparum (W2) IC50, CQ-resistant W2 strain, 72 h
Summary of the method: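 P. falciparum-infected erythrocytes (2% parasitemia, 2% hematocrit) in RPMI 1640 with 10% human serum and 60 μg/mL amikacin. Exposed to test compound dilutions for 72 h at 37 °C under 90% N2/5% O2/5% CO2. LDH measured with Malstat reagent (30 min, room temperature), then NBT/PES for 1 h in the dark, stopped with 5% acetic acid, read at 650 nm. IC50 from dose-response curves.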

[9] = test system: A. fumigatus ATCC 90906; test: in vitro antifungal activity; type: cell-based, Aspergillus fumigatus; settings: Aspergillus fumigatus; for IC50: ATCC90906, read-out: A. fumigatus IC50; for MFC: ATCC90906, read-out: A. fumigatus MFC; for MIC: ATCC90906, read-out: A. fumigatus MIC
Summary of the method: as §2

[10] = test system: MRSA (ATCC33591); test: in vitro antibacterial activity; type: cell-based, methicillin-resistant Staphylococcus aureus; settings: Staphylococcus aureus, ATCC33591|MRSA, read-out: MIC, MRSA
Summary of the method: as §1

| Compound | cytotoxicity CTX [1] | IC50 [2] | MBC [2] | MIC [2] | IC50 [3] | MBC [3] | MIC [3] | IC50 [4] | IC50 [5] | IC90 [5] | IC50 [6] | MFC [6] | MIC [6] | IC50 [7] | MFC [7] | MIC [7] | IC50 [8] | IC50 [9] | MFC [9] | MIC [9] | also measured |
| --- | --- | --- | --- | --- | --- | --- | --- | --- | --- | --- | --- | --- | --- | --- | --- | --- | --- | --- | --- | --- | --- |
| CCCCCCOc1c(OC)cc(NC(C)CCCNC(=O)C(N)Cc2ccccc2)c2nc(C(C)(C)C)ccc12 (stereo not drawn) [compound 106, 2-Amino-N-(4-(2-tert-butyl-5-(hexyloxy)-6-methoxyquinolin-8-ylamino)pentyl)-3-phenylpropanamide] | NC (NC, not cytotoxic up to 4760 ng/mL (4.76 μg/mL)) | 10.7 µg/mL (≈ 19 µM) | > 20 µg/mL | 20 µg/mL (≈ 35.5 µM) | 18.1 µg/mL (≈ 32.1 µM) | > 20 µg/mL | > 20 µg/mL | > 4.76 µg/mL | 9.89 µg/mL (≈ 17.6 µM) | > 40 µg/mL | > 20 µg/mL | > 20 µg/mL | > 20 µg/mL | 9.83 µg/mL (≈ 17.5 µM) | 20 µg/mL (≈ 35.5 µM) | 20 µg/mL (≈ 35.5 µM) | > 4.76 µg/mL | > 20 µg/mL | > 20 µg/mL | > 20 µg/mL | MIC [10]: 20 µg/mL (≈ 35.5 µM) |
| CCCCCCOc1c(OC)cc(NC(C)CCCNC(=O)C(C)N)c2nc(C(C)(C)C)ccc12 (stereo not drawn) [compound 107, 2-Amino-N-(4-(2-tert-butyl-5-(hexyloxy)-6-methoxyquinolin-8-ylamino)pentyl)-propanamide] | NC (NC, not cytotoxic up to 4760 ng/mL (4.76 μg/mL)) | > 20 µg/mL | > 20 µg/mL | > 20 µg/mL | > 20 µg/mL | > 20 µg/mL | > 20 µg/mL | > 4.76 µg/mL | 17.1 µg/mL (≈ 35.2 µM) | 37.3 µg/mL (≈ 76.7 µM) | > 20 µg/mL | > 20 µg/mL | > 20 µg/mL | > 20 µg/mL | > 20 µg/mL | > 20 µg/mL | > 4.76 µg/mL | > 20 µg/mL | > 20 µg/mL | > 20 µg/mL | MIC [10]: > 20 µg/mL |
| CCCCCCOc1c(OC)cc(NC(C)CCCNC(=O)C(N)Cc2cc3ccccc3[nH]2)c2nc(C(C)(C)C)ccc12 (stereo not drawn) [compound 108, 2-Amino-N-(4-(2-tert-butyl-5-(hexyloxy)-6-methoxyquinolin-8-ylamino)pentyl)-3-(1H-indol-2-yl)propanamide] | NC (NC, not cytotoxic up to 4760 ng/mL (4.76 μg/mL)) | 4.98 µg/mL (≈ 8.27 µM) | > 20 µg/mL | 10 µg/mL (≈ 16.6 µM) | 12.7 µg/mL (≈ 21.2 µM) | 20 µg/mL (≈ 33.2 µM) | 20 µg/mL (≈ 33.2 µM) | > 4.76 µg/mL | 19.1 µg/mL (≈ 31.7 µM) | > 40 µg/mL | > 20 µg/mL | > 20 µg/mL | > 20 µg/mL | 5.09 µg/mL (≈ 8.46 µM) | 10 µg/mL (≈ 16.6 µM) | 10 µg/mL (≈ 16.6 µM) | > 4.76 µg/mL | > 20 µg/mL | > 20 µg/mL | > 20 µg/mL | MIC [10]: 10 µg/mL (≈ 16.6 µM) |
| CCCCCCCOc1c(OC)cc(NC(C)CCCNC(=O)C(N)Cc2ccccc2)c2nc(C(C)(C)C)ccc12 (stereo not drawn) [compound 112, 2-Amino-N-(4-(2-tert-butyl-5-(heptyloxy)-6-methoxyquinolin-8-ylamino)pentyl)-3-phenylpropanamide] | NC (NC, not cytotoxic up to 4760 ng/mL (4.76 μg/mL)) | 4.06 µg/mL (≈ 7.04 µM) | 10 µg/mL (≈ 17.3 µM) | 10 µg/mL (≈ 17.3 µM) | > 20 µg/mL | > 20 µg/mL | > 20 µg/mL | 3.2 µg/mL (≈ 5.55 µM) | 20 µg/mL (≈ 34.7 µM) | 36 µg/mL (≈ 62.4 µM) | > 20 µg/mL | > 20 µg/mL | > 20 µg/mL | 4.56 µg/mL (≈ 7.91 µM) | 5 µg/mL (≈ 8.67 µM) | 5 µg/mL (≈ 8.67 µM) | 2.2 µg/mL (≈ 3.81 µM) | > 20 µg/mL | > 20 µg/mL | > 20 µg/mL | MIC [10]: 10 µg/mL (≈ 17.3 µM) |
| CCCCCCCOc1c(OC)cc(NC(C)CCCNC(=O)C(N)C(C)CC)c2nc(C(C)(C)C)ccc12 (stereo not drawn) [compound 114, 2-Amino-N-(4-(2-tert-butyl-5-(heptyloxy)-6-methoxyquinolin-8-ylamino)pentyl)-3-methylpentanamide] | NC (NC, not cytotoxic up to 4760 ng/mL (4.76 μg/mL)) | 2.19 µg/mL (≈ 4.03 µM) | 5 µg/mL (≈ 9.21 µM) | 5 µg/mL (≈ 9.21 µM) | 5.63 µg/mL (≈ 10.4 µM) | 20 µg/mL (≈ 36.8 µM) | 10 µg/mL (≈ 18.4 µM) | 4.5 µg/mL (≈ 8.29 µM) | 3.8 µg/mL (≈ 7 µM) | 7 µg/mL (≈ 12.9 µM) | 14.2 µg/mL (≈ 26.2 µM) | > 20 µg/mL | > 20 µg/mL | 1.07 µg/mL (≈ 1.97 µM) | 2.5 µg/mL (≈ 4.61 µM) | 2.5 µg/mL (≈ 4.61 µM) | 2.9 µg/mL (≈ 5.34 µM) | > 20 µg/mL | > 20 µg/mL | > 20 µg/mL | MIC [10]: 5 µg/mL (≈ 9.21 µM) |
| CCCCCCCOc1c(OC)cc(NC(C)CCCNC(=O)C(N)Cc2cc3ccccc3[nH]2)c2nc(C(C)(C)C)ccc12 (stereo not drawn) [compound 115, 2-Amino-N-(4-(2-tert-butyl-5-(heptyloxy)-6-methoxyquinolin-8-ylamino)pentyl)-3-(1H-indol-2-yl)propanamide] | NC (NC, not cytotoxic up to 4760 ng/mL (4.76 μg/mL)) | 4.56 µg/mL (≈ 7.4 µM) | 10 µg/mL (≈ 16.2 µM) | 10 µg/mL (≈ 16.2 µM) | 8.74 µg/mL (≈ 14.2 µM) | 20 µg/mL (≈ 32.5 µM) | 10 µg/mL (≈ 16.2 µM) | 3.3 µg/mL (≈ 5.36 µM) | 19 µg/mL (≈ 30.9 µM) | 32 µg/mL (≈ 52 µM) | > 20 µg/mL | > 20 µg/mL | > 20 µg/mL | 1.36 µg/mL (≈ 2.21 µM) | 2.5 µg/mL (≈ 4.06 µM) | 2.5 µg/mL (≈ 4.06 µM) | 2.8 µg/mL (≈ 4.55 µM) | > 20 µg/mL | > 20 µg/mL | > 20 µg/mL | MIC [10]: 5 µg/mL (≈ 8.12 µM) |

Source: paper PMC6045484 (ACS Omega, 2018)
